Source: ChEMBL document CHEMBL3124837, “Bicyclic 1-hydroxy-2-oxo-1,2-dihydropyridine-3-carboxamide-containing HIV-1 integrase inhibitors having high antiviral potency against cells harboring raltegravir-resistant integrase mutants” (J Med Chem, 2014)

How the values were obtained:
[1] = tested on: Human immunodeficiency virus 1; assay: Antiviral activity against Human immunodeficiency virus 1 harboring integrase Y143R mutant infected in HOS cells preincubated for 3 hrs followed by viral infection measured after 48 hrs by luciferase reporter gene assay; type: functional, organism-based; details: Human immunodeficiency virus 1, HOS
Outline: (§1)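 VSV-g-pseudotyped single-round HIV-1 luciferase vector (pNLNgoMIVR-ΔLUC; IN mutants made by site-directed mutagenesis), produced by 293T transfection. HOS cells seeded the day before, given compound over 10 μM to 0.0005 μM (11 serial dilutions), 3 h at 37 °C, then virus added; 48 h at 37 °C. Luciferase read-out normalized to no-compound infectivity; EC50 from regression fit.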

[2] = tested on: Human immunodeficiency virus 1; assay: Antiviral activity against Human immunodeficiency virus 1 harboring integrase N155H mutant infected in HOS cells preincubated for 3 hrs followed by viral infection measured after 48 hrs by luciferase reporter gene assay; type: functional, organism-based; details: Human immunodeficiency virus 1, HOS; outline: as §1
[3] = target: T1, Human immunodeficiency virus type 1 integrase (Human immunodeficiency virus 1, UniProt Q7ZJM1); assay: Inhibition of HIV-1 integrase-mediated 3'-processing activity using [32P]-labeled oligonucleotide as substrate after 2 hrs by densitometric analysis
Outline: (§2)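 400 nM integrase with 20 nM [γ-32P]-labeled DNA in 50 mM MOPS pH 7.2, 7.5 mM MgCl2, 14 mM 2-mercaptoethanol; compounds in DMSO. The substrate for 3′-processing was 21T/21B duplex, and for strand transfer the precleaved 19T/21B duplex. Reactions ran 2 h at 37 °C and were quenched with formamide/SDS loading buffer.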

[4] = tested on: HOS; assay: Cytotoxicity against HOS cells assessed as reduction in ATP level after 48 hrs by luciferase reporter gene assay; type: cell-based; details: human
Outline: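 HOS cells in DMEM with 5% FBS and 5% newborn calf serum, seeded 4000 per well the day before, exposed to compound for 48 h at 37 °C. Cells lysed and ATP measured with a luciferase (ATPlite) read-out. Signal normalized to untreated cells; CC50 from regression fit.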

[5] = tested on: Human immunodeficiency virus 1; assay: Antiviral activity against Human immunodeficiency virus 1 harboring integrase G140S/Q148H double mutant infected in HOS cells preincubated for 3 hrs followed by viral infection measured after 48 hrs by luciferase reporter gene assay; type: functional, organism-based; details: Human immunodeficiency virus 1, HOS; outline: as §1
[6] = Selectivity index, ratio of CC50 for HOS cells to EC50 for wild-type Human immunodeficiency virus 1
[7] = target: T1, Human immunodeficiency virus type 1 integrase; assay: Inhibition of HIV-1 integrase-mediated strand transfer activity using [32P]-labeled oligonucleotide as substrate after 2 hrs by densitometric analysis; outline: as §2
[8] = tested on: Human immunodeficiency virus 1; assay: Antiviral activity against wild-type Human immunodeficiency virus 1 infected in HOS cells preincubated for 3 hrs followed by viral infection measured after 48 hrs by luciferase reporter gene assay; type: functional, organism-based; details: Human immunodeficiency virus 1, HOS; outline: as §1
[9] = tested on: Human immunodeficiency virus 1; assay: Ratio of raltegravir EC50 to compound EC50 for Human immunodeficiency virus 1 harboring integrase N155H mutant; type: functional
Outline: (§3)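 VSV-g-pseudotyped single-round HIV-1 luciferase vectors, produced in 293T cells, carrying WT or site-directed mutant IN (G118R, Y143R, N155H, G140S+Q148H, E138K+Q148K). HOS cells were pretreated 3 h at 37 °C with compound (10 μM to 0.0005 μM, 11 serial dilutions), infected, and incubated 48 h. Luciferase signal was normalized to no-compound infectivity, and EC50 was taken from regression fit. Ratios were formed from these EC50s.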

[10] = tested on: Human immunodeficiency virus 1; assay: Ratio of raltegravir EC50 to compound EC50 for Human immunodeficiency virus 1 harboring integrase Y143R mutant; type: functional; outline: as §3
[11] = tested on: Human immunodeficiency virus 1; assay: Ratio of EC50 for Human immunodeficiency virus 1 harboring integrase G118R mutant to EC50 for wild-type Human immunodeficiency virus 1; type: functional; outline: as §3
[12] = tested on: Human immunodeficiency virus 1; assay: Ratio of raltegravir EC50 to compound EC50 for Human immunodeficiency virus 1 harboring integrase E138K/Q148K double mutant; type: functional; outline: as §3
[13] = tested on: Human immunodeficiency virus 1; assay: Ratio of raltegravir EC50 to compound EC50 for Human immunodeficiency virus 1 harboring integrase G140S/Q148H double mutant; type: functional; outline: as §3
[14] = tested on: Human immunodeficiency virus 1; assay: Ratio of EC50 for Human immunodeficiency virus 1 harboring integrase N155H mutant to EC50 for wild-type Human immunodeficiency virus 1; type: functional

T1 sequence (Q7ZJM1 whole entry): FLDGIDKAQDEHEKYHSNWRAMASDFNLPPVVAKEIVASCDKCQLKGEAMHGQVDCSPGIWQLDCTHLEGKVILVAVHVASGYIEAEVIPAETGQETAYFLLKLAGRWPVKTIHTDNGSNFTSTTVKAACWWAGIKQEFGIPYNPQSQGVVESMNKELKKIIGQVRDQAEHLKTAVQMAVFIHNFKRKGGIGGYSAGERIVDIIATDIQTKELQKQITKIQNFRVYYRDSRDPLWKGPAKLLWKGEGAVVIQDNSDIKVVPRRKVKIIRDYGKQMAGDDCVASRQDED

Row | Structure (SMILES) | EC50 [1] [nM] | EC50 [2] [nM] | IC50 [3] [µM] | CC50 [4] [µM] | selectivity ratio [6] | IC50 [7] [nM] | EC50 [8] [nM] | further results
1 | O=C(NCc1ccc(F)c(F)c1)c1c(O)c2cccnc2n(O)c1=O | 45 | 189 | 3.6 | 192 | 9600 | 40 | 20 | EC50 [5]: 507 nM
2 | O=C(NCc1ccc(F)cc1F)c1c(O)c2cccnc2[nH]c1=O | – | – | > 333 | – | – | 7100 | – | –
3 | Cc1nnc(C(=O)NC(C)(C)c2nc(C(=O)NCc3ccc(F)cc3)c(O)c(=O)n2C)o1 | – | – | – | > 100 | – | – | – | –
4 | O=C(NCc1ccc(F)c(F)c1)c1c(O)c2cccnc2[nH]c1=O | – | – | 93 | – | – | 8100 | – | –
5 | O=C(NCc1ccc(F)c(Cl)c1)c1c(O)c2cccnc2[nH]c1=O | – | – | 125 | – | – | 7800 | – | –
6 | O=C(NCc1ccc(F)c(F)c1)c1cc2cccnc2n(O)c1=O | 40 | 2200 | 13.6 | > 250 | > 4030 | 17 | 62 | –
7 | O=C(NCc1ccc(F)c(Cl)c1)c1cc2cccc(O)c2n(O)c1=O | – | – | 17 | – | – | 530 | – | –
8 | O=C(NCc1ccc(F)c(Cl)c1)c1cc2cccnc2n(O)c1=O | 34 | 90 | 9.4 | > 250 | > 6580 | 14 | 38 | –
9 | O=C(NCc1ccc(F)cc1F)c1c(O)c2cccnc2n(O)c1=O | 11 | 31 | 1.2 | 137 | 22100 | 55 | 6.2 | Ratio EC50 [9]: 10; Ratio EC50 [10]: 10; Ratio EC50 [11]: 6; EC50 [5]: 308 nM; Ratio EC50 [12]: 10; Ratio EC50 [13]: 10; Ratio EC50 [14]: 5
10 | O=C(NCc1ccc(F)cc1F)c1cc2ccccc2n(O)c1=O | – | – | > 333 | – | – | 19700 | – | –
11 | O=C(NCc1ccc(F)c(F)c1)c1cc2cccc(O)c2n(O)c1=O | – | – | 24 | – | – | 780 | – | –
12 | COc1cccc2cc(C(=O)NCc3ccc(F)cc3F)c(=O)n(O)c12 | – | – | > 333 | – | – | > 333000 | – | –
13 | O=C(NCc1ccc(F)c(Cl)c1)c1c(O)c2cccnc2n(O)c1=O | 54 | 148 | 4.7 | 102 | 2910 | 27 | 35 | EC50 [5]: 489 nM
14 | O=C(NCc1ccc(F)cc1F)c1cc2cccnc2n(O)c1=O | – | 134 | 6.1 | > 250 | > 49000 | 41 | 5.1 | EC50 [5]: 438 nM; Ratio EC50 [14]: 26
15 | O=C(NCc1ccc(F)cc1F)c1cc2cccc(O)c2n(O)c1=O | – | – | 43 | – | – | 18000 | – | –
